Data set [1] can be described thus: melting temperature; fluorescence melt of hairpins on a sequencing array, two-state fit, raised by 9.35 °C to match UV melts. Conditions: sodium 0.088 M. Put shortly:
(§1)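 Library hairpins on a sequenced MiSeq flow cell carried annealed Cy3 and quencher oligos, and their Cy3 fluorescence was imaged in 50 mM Na-HEPES pH 8.0 with 25 mM NaCl, in 2.5 °C steps up to 60 °C. Signals were normalised to Cy3 before quenching and to control constructs. Melting temperature and folding enthalpy were obtained from bootstrapped two-state fits, combined by inverse-variance weighting across four replicates, and the fitted temperatures were then raised by 9.35 °C to match UV melts.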

Data set [2] can be described thus: folding enthalpy; higher = less favourable; fluorescence melt of hairpins on a sequencing array, two-state fit. The note with it: sodium 0.088 M. The method, boiled down:
as §1

For GTGTCAACGAAAGTTCAC (((..(((....)))))), the Tm in data set [1] is 29.8 °C. In data set [2], the folding enthalpy was -8.71 kcal/mol.

As for GTGTCAGGAAACTGACAC (((((((....))))))), the Tm in data set [1] turned out to be 66.4 °C. Besides, the folding enthalpy in data set [2] is -37 kcal/mol.

In the case of GTGTCCACGAAAGTGCAC (((..(((....)))))), the Tm in data set [1] amounted to 39.3 °C. Further, in data set [2], the folding enthalpy is -15.1 kcal/mol.

Consider GTGTCCCCGAAAGGGCAC (((..(((....)))))), for which the Tm in data set [1] was determined as 49.6 °C. Further, the folding enthalpy in data set [2] was -21.4 kcal/mol.

With GTGTCCGAAAGGAAACAC ((((((....)))..))), the Tm in data set [1] was 46.5 °C. The folding enthalpy in data set [2] is -22.4 kcal/mol.

On to GTGTCCGAAAGGAACCAC ((((((....)))..))), for which the Tm in data set [1] was found to be 35.3 °C. Also, in data set [2], the folding enthalpy is -12.6 kcal/mol.

As to GTGTCCGAAAGGAATCAC ((((((....)))..))), the Tm in data set [1] was found to be 34.3 °C. The folding enthalpy in data set [2] is -17.3 kcal/mol.

Consider GTGTCCGAAAGGACTCAC ((((((....)))..))), for which the Tm in data set [1] was found to be 39.4 °C. Moreover, the folding enthalpy in data set [2] is -10 kcal/mol.

For the sequence GTGTCCGAAAGGAGCCAC ((((((....)))..))), in data set [1], the Tm is 33.5 °C. Further, in data set [2], the folding enthalpy is -14.5 kcal/mol.

Take GTGTCCGGAAACGAACAC ((((.((....)).)))): the Tm in data set [1] turned out to be 45.4 °C. Also, the folding enthalpy in data set [2] is -32.5 kcal/mol.

Regarding GTGTCGACGAAAGTCCAC (((..(((....)))))), the Tm in data set [1] was determined as 37.2 °C. Besides, the folding enthalpy in data set [2] is -17.8 kcal/mol.

As to GTGTCGGCGAAAGCCCAC (((..(((....)))))), in data set [1], the Tm is 43.8 °C. The folding enthalpy in data set [2] is -13.5 kcal/mol.

Regarding GTGTCGGGAAACCGATGC (..((((....))))..), the Tm in data set [1] worked out at 46 °C. The folding enthalpy in data set [2] is -23.8 kcal/mol.

Regarding GTGTCTCCGAAAGGACAC (((..(((....)))))), the Tm in data set [1] amounted to 45.7 °C. Also, the folding enthalpy in data set [2] was -25.1 kcal/mol.

In the case of GTGTCTGCGAAAGCACAC (((..(((....)))))), the Tm in data set [1] came to 43.8 °C. In addition, the folding enthalpy in data set [2] was -14.6 kcal/mol.

For the sequence GTGTCTGGAAACAGATGC (..((((....))))..), in data set [1], the Tm was found to be 40.2 °C. Also, in data set [2], the folding enthalpy is -20.7 kcal/mol.

For GTGTGAGAAATCACAC ((((((....)))))), the Tm in data set [1] turned out to be 55.8 °C. The folding enthalpy in data set [2] is -30.9 kcal/mol.

Consider GTGTGAGGAAACCCACAC (((((.(....).))))), for which the Tm in data set [1] amounted to 48.3 °C. In addition, in data set [2], the folding enthalpy was -31.7 kcal/mol.

Consider GTGTGCGAAAGCACCAC ((((((....))).))), for which the Tm in data set [1] stood at 51 °C. Further, in data set [2], the folding enthalpy is -9.37 kcal/mol.

On to GTGTGCGAAAGCACTCAC ((((((....)))..))), for which the Tm in data set [1] amounted to 41.8 °C. Also, in data set [2], the folding enthalpy is -8.88 kcal/mol.

Turning to GTGTGCGAAAGCAGCAC ((((((....))).))), the Tm in data set [1] was found to be 52.5 °C. In addition, in data set [2], the folding enthalpy is -20.1 kcal/mol.

Take GTGTGCGAAAGCATGCAC ((((((....)))..))): the Tm in data set [1] is 45.1 °C. The folding enthalpy in data set [2] is -16.1 kcal/mol.

For GTGTGCGGAAACGCATAC ((.((((....)))).)), in data set [1], the Tm is 54.6 °C. Also, the folding enthalpy in data set [2] is -37 kcal/mol.

With GTGTGGAAACACAC (((((....))))), the Tm in data set [1] came to 60.6 °C. Moreover, the folding enthalpy in data set [2] was -25.8 kcal/mol.

As for GTGTGGCGAAAGCCCCAC (((.(((....))).))), the Tm in data set [1] worked out at 51.3 °C. Moreover, the folding enthalpy in data set [2] is -23.5 kcal/mol.

As for GTGTGGGGAAACCCATAC ((.((((....)))).)), the Tm in data set [1] came to 49.2 °C. The folding enthalpy in data set [2] is -30.9 kcal/mol.

Consider GTGTGGGGAAACCTACAC ((((.((....)).)))), for which the Tm in data set [1] worked out at 50.6 °C. Moreover, the folding enthalpy in data set [2] is -32.6 kcal/mol.

Consider GTGTGGGGAAACCTGCAC (((..((....))..))), for which, in data set [1], the Tm was 44.8 °C. The folding enthalpy in data set [2] was -31.9 kcal/mol.

Turning to GTGTGTACGAAAGTACAC (((..(((....)))))), in data set [1], the Tm amounted to 64.2 °C. In data set [2], the folding enthalpy is -14.8 kcal/mol.

On to GTGTGTGGAAACGCATAC ((.((.(....).)).)), for which the Tm in data set [1] was 36 °C. The folding enthalpy in data set [2] is -22.9 kcal/mol.

GTGTTAACGAAAGTTCAC (((..(((....)))))): the Tm in data set [1] was found to be 34.9 °C. In addition, the folding enthalpy in data set [2] was -12.5 kcal/mol.

As for GTGTTACGAAAGTATCAC (((.(((....))).))), in data set [1], the Tm was 46.8 °C. Also, the folding enthalpy in data set [2] was -30.7 kcal/mol.

Turning to GTGTTAGCGAAAGCTCAC (((..(((....)))))), the Tm in data set [1] was 44.2 °C. In data set [2], the folding enthalpy is -21.9 kcal/mol.

With GTGTTCCGAAAGGATCAC (((.(((....))).))), in data set [1], the Tm came to 51.5 °C. In addition, the folding enthalpy in data set [2] is -34.4 kcal/mol.

For the sequence GTGTTCGAAAGAAAACAC ((((((....)))..))), in data set [1], the Tm was 38.2 °C. Moreover, the folding enthalpy in data set [2] was -22.6 kcal/mol.

For GTGTTCGAAAGAACAC ((((((....)))))), the Tm in data set [1] came to 68.6 °C. The folding enthalpy in data set [2] was -31.5 kcal/mol.

The record behind these values is the array DNA melting data of Ke et al. (doi:10.1101/2024.01.08.574731).
